According to ChEMBL document CHEMBL3352173, “Optimization of pyrrolamide topoisomerase II inhibitors toward identification of an antibacterial clinical candidate (AZD5099)” (J Med Chem, 2014):
pIC50: −log10 of the molar value. Converted amounts (≈) assume the structure as drawn.

What was measured:
[1] = system: Staphylococcus aureus; test: Antimicrobial activity against methicillin-sensitive Staphylococcus aureus by broth microdilution/CLSI method; type: functional
[2] = system: Escherichia coli; test: Antimicrobial activity against wild-type Escherichia coli Eco523 by broth microdilution/CLSI method; type: functional; details: Escherichia coli, Eco523; read-out: MIC
[3] = system: Haemophilus influenzae; test: Antimicrobial activity against Haemophilus influenzae by broth microdilution/CLSI method; type: functional; details: Haemophilus influenzae; read-out: MIC
[4] = system: Staphylococcus aureus; test: Antimicrobial activity against methicillin, quinolone-resistant Staphylococcus aureus by broth microdilution/CLSI method; type: functional; details: Staphylococcus aureus; read-out: MIC
[5] = biological target: DNA gyrase subunit B (Staphylococcus aureus, UniProt P0A0K8); test: Inhibition of ATPase activity of Staphylococcus aureus GyrB
Outline: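 IC50 was determined against S. aureus GyrB in the routine screening assay. The enzyme concentration limits resolution below 10 nM.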

[6] = system: Streptococcus pneumoniae; test: Antibacterial activity against Streptococcus pneumoniae by broth microdilution/CLSI method; type: functional
[7] = system: Streptococcus pyogenes; test: Antimicrobial activity against Streptococcus pyogenes by broth microdilution/CLSI method; type: functional
[8] = system: Escherichia coli; test: Antimicrobial activity against Escherichia coli tolC- by broth microdilution/CLSI method; type: functional; details: Escherichia coli; read-out: MIC
[9] = system: Moraxella catarrhalis; test: Antimicrobial activity against Moraxella catarrhalis by broth microdilution/CLSI method; type: functional
[10] = Percentage unbound in human plasma; type: ADME, cell-free
[11] = Octanol-phosphate buffer distribution coefficient, log D of the compound at pH 7.4 by shake flask method; type: physicochemical
[12] = Solubility of the compound; type: physicochemical
[13] = Staphylococcus aureus, read-out: MIC
[14] = Streptococcus pneumoniae, read-out: MIC
[15] = Moraxella catarrhalis, read-out: MIC

DNA gyrase subunit B, sequence (P0A0K8 whole entry): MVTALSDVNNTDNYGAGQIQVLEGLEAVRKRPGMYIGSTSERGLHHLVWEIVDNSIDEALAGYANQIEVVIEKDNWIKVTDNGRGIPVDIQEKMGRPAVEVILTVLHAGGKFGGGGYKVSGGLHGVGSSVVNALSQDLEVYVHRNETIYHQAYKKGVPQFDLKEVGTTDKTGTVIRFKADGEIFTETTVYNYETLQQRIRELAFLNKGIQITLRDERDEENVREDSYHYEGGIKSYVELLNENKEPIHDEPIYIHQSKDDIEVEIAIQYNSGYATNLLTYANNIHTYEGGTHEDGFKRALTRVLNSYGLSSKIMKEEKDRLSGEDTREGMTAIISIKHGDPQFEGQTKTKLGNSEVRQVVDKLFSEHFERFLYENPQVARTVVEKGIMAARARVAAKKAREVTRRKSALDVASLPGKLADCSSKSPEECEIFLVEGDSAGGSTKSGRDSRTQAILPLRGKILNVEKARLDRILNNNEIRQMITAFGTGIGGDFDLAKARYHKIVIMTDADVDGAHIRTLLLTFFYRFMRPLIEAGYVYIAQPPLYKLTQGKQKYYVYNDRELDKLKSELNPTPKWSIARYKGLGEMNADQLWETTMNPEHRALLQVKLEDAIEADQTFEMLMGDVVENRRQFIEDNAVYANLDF

Row | Compound | MIC [1, 13] [µg/mL] | MIC [2] [µg/mL] | MIC [3] [µg/mL] | MIC [4] [µg/mL] | pIC50 [5] | MIC [6, 14] [µg/mL] | MIC [7] [µg/mL] | MIC [8] [µg/mL] | MIC [9, 15] [µg/mL] | fraction unbound [10] | logD [11] | solubility [12] [µM] | MIC [1] [µg/mL] | MIC [6] [µg/mL] | MIC [9] [µg/mL]
1 | Cc1[nH]c(C(=O)N[C@@H]2CCN(c3ncc(C(=O)O)s3)C[C@@H]2F)c(Cl)c1Cl | 1.3 (≈ 3.09 µM) | > 64 | 0.3 (≈ 0.712 µM) | 2.2 (≈ 5.22 µM) | > 8.00 | 0.078 (≈ 0.185 µM) | 0.092 (≈ 0.218 µM) | 0.081 (≈ 0.192 µM) | 0.046 (≈ 0.109 µM) | – | – | – | – | – | –
2 | Cc1[nH]c(C(=O)N[C@@H]2CCN(c3ncc(C(=O)O)s3)CC23OCCO3)c(Cl)c1Cl | 32 (≈ 69.4 µM) | > 64 | 32 (≈ 69.4 µM) | 64 (≈ 139 µM) | 7.82 | 2 (≈ 4.34 µM) | 2 (≈ 4.34 µM) | 1 (≈ 2.17 µM) | 1 (≈ 2.17 µM) | 0.075 | -0.39 | > 1000 | – | – | –
3 | C#CCO[C@H]1CN(c2ncc(C(=O)O)s2)CC[C@H]1NC(=O)c1[nH]c(C)c(Cl)c1Cl | 0.25 (≈ 0.547 µM) | > 8 | 0.13 (≈ 0.284 µM) | 0.25 (≈ 0.547 µM) | > 8.00 | 0.016 (≈ 0.035 µM) | 0.016 (≈ 0.035 µM) | 0.13 (≈ 0.284 µM) | 0.016 (≈ 0.035 µM) | 0.03 | 0.44 | > 1000 | – | – | –
4 | CO[C@H]1CN(c2ncc(C(=O)O)s2)CC[C@@H]1NC(=O)c1[nH]c(C)c(Cl)c1Cl | > 64 | > 64 | > 64 | > 64 | 5.19 | 64 (≈ 148 µM) | – | 64 (≈ 148 µM) | 64 (≈ 148 µM) | – | – | – | – | – | –
5 | Cc1[nH]c(C(=O)N[C@@H]2CCN(c3ncc(C(=O)O)s3)CC23OCC2(CC2)CO3)c(Cl)c1Cl | 0.5 (≈ 0.997 µM) | > 64 | 0.13 (≈ 0.259 µM) | 0.5 (≈ 0.997 µM) | > 8.00 | < 0.063 | < 0.063 | 1 (≈ 1.99 µM) | < 0.063 | 0.012 | 0.88 | > 1000 | – | – | –
6 | COCCO[C@H]1CN(c2ncc(C(=O)O)s2)CC[C@H]1NC(=O)c1[nH]c(C)c(Cl)c1Cl (racemic) | > 8 | > 8 | 8 (≈ 16.8 µM) | – | > 8.00 | 0.5 (≈ 1.05 µM) | – | 2 (≈ 4.19 µM) | 1 (≈ 2.09 µM) | 0.094 | 0.06 | – | – | – | –
7 | COC1(OC)CN(c2ncc(C(=O)O)s2)CC[C@H]1NC(=O)c1[nH]c(C)c(Cl)c1Cl | 2 (≈ 4.32 µM) | > 64 | 1 (≈ 2.16 µM) | 2 (≈ 4.32 µM) | 7.85 | 0.13 (≈ 0.281 µM) | 0.25 (≈ 0.54 µM) | 0.5 (≈ 1.08 µM) | 0.5 (≈ 1.08 µM) | 0.018 | 0.24 | > 1000 | – | – | –
8 | CO[C@H]1CN(c2nc(-c3ccn[nH]3)c(C(=O)O)s2)CC[C@H]1NC(=O)c1[nH]c(C)c(Cl)c1Cl | 0.5 (≈ 1 µM) | 64 (≈ 128 µM) | 0.5 (≈ 1 µM) | 0.17 (≈ 0.34 µM) | > 8.00 | < 0.06 | < 0.06 | 0.18 (≈ 0.36 µM) | < 0.06 | – | 1.7 | 740 (≈ 370 µg/mL) | – | – | –
9 | Cc1[nH]c(C(=O)N[C@@H]2CCN(c3ncc(C(=O)O)s3)C[C@@H]2CO)c(Cl)c1Cl (racemic) | > 64 | > 64 | 16 (≈ 36.9 µM) | 64 (≈ 148 µM) | 7.74 | 8 (≈ 18.5 µM) | – | 1 (≈ 2.31 µM) | 1 (≈ 2.31 µM) | – | -0.42 | – | – | – | –
10 | Cc1[nH]c(C(=O)N[C@@H]2CCN(c3ncc(C(=O)O)s3)C[C@@H]2S(C)(=O)=O)c(Cl)c1Cl (racemic) | > 8 | > 8 | > 8 | – | > 8.00 | > 8 | 8 (≈ 16.6 µM) | > 8 | > 8 | 0.13 | -1.1 | > 1000 | – | – | –
11 | CCO[C@H]1CN(c2ncc(C(=O)O)s2)CC[C@H]1NC(=O)c1[nH]c(C)c(Cl)c1Cl (racemic) | 1 (≈ 2.24 µM) | > 8 | 2 (≈ 4.47 µM) | 2 (≈ 4.47 µM) | > 8.00 | 0.031 (≈ 0.0693 µM) | – | 1 (≈ 2.24 µM) | 0.13 (≈ 0.291 µM) | 0.031 | 0.67 | – | – | – | –
12 | Cc1[nH]c(C(=O)N[C@@H]2CCN(c3ncc(C(=O)O)s3)C[C@@H]2N=[N+]=[N-])c(Cl)c1Cl (racemic) | 0.13 (≈ 0.293 µM) | 32 (≈ 72 µM) | < 0.063 | 0.25 (≈ 0.563 µM) | > 8.00 | < 0.063 | < 0.063 | < 0.063 | < 0.063 | 0.038 | 0.53 | > 1000 | – | – | –
13 | Cc1[nH]c(C(=O)N[C@@H]2CCN(c3ncc(C(=O)O)s3)C[C@@H]2O)c(Cl)c1Cl (racemic) | 16 (≈ 38.2 µM) | > 64 | 1 (≈ 2.38 µM) | 16 (≈ 38.2 µM) | 7.80 | 0.5 (≈ 1.19 µM) | – | 1 (≈ 2.38 µM) | 4 (≈ 9.54 µM) | – | -0.67 | – | – | – | –
14 | CS[C@H]1CN(c2ncc(C(=O)O)s2)CC[C@H]1NC(=O)c1[nH]c(C)c(Cl)c1Cl (racemic) | 0.13 (≈ 0.289 µM) | > 8 | 0.13 (≈ 0.289 µM) | 0.25 (≈ 0.556 µM) | > 8.00 | 0.016 (≈ 0.0356 µM) | 0.016 (≈ 0.0356 µM) | 0.25 (≈ 0.556 µM) | < 0.008 | 0.015 | 0.72 | > 1000 | – | – | –
15 | Cc1[nH]c(C(=O)N[C@@H]2CCN(c3ncc(C(=O)O)s3)CC23OCCCO3)c(Cl)c1Cl | 2 (≈ 4.21 µM) | > 64 | 1 (≈ 2.1 µM) | 4 (≈ 8.41 µM) | > 8.00 | 0.063 (≈ 0.133 µM) | 0.063 (≈ 0.133 µM) | 1 (≈ 2.1 µM) | 0.13 (≈ 0.273 µM) | 0.03 | 0.4 | > 1000 | – | – | –
16 | Cc1[nH]c(C(=O)N[C@@H]2CCN(c3ncc(C(=O)O)s3)C[C@@H]2C)c(Cl)c1Cl (racemic) | 4 (≈ 9.59 µM) | > 8 | 2 (≈ 4.79 µM) | 4 (≈ 9.59 µM) | 7.85 | 0.5 (≈ 1.2 µM) | – | 0.5 (≈ 1.2 µM) | 0.5 (≈ 1.2 µM) | 0.023 | 0.54 | – | – | – | –
17 | CO[C@H]1CO[C@@]2(CN(c3ncc(C(=O)O)s3)CC[C@H]2NC(=O)c2[nH]c(C)c(Cl)c2Cl)OC1 (relative stereo) | 4 (≈ 7.91 µM) | > 64 | 2 (≈ 3.96 µM) | 8 (≈ 15.8 µM) | > 8.00 | 0.063 (≈ 0.125 µM) | 0.063 (≈ 0.125 µM) | 1 (≈ 1.98 µM) | 1 (≈ 1.98 µM) | 0.053 | 0.15 | > 1000 | – | – | –
18 | Cc1[nH]c(C(=O)N[C@@H]2CCN(c3ncc(C(=O)O)s3)C[C@@H]2Cl)c(Cl)c1Cl (racemic) | 0.35 (≈ 0.8 µM) | > 8 | 0.18 (≈ 0.411 µM) | 2 (≈ 4.57 µM) | > 8.00 | 0.044 (≈ 0.101 µM) | – | 0.35 (≈ 0.8 µM) | 0.11 (≈ 0.251 µM) | 0.008 | 0.75 | – | – | – | –
19 | CO[C@@H]1CN(c2ncc(C(=O)O)s2)CC[C@@H]1NC(=O)c1[nH]c(C)c(Cl)c1Cl | 32 (≈ 73.8 µM) | > 64 | 16 (≈ 36.9 µM) | 32 (≈ 73.8 µM) | 6.85 | 1 (≈ 2.31 µM) | – | 8 (≈ 18.5 µM) | 2 (≈ 4.62 µM) | – | – | – | – | – | –
20 | C=C1COC2(CN(c3ncc(C(=O)O)s3)CC[C@H]2NC(=O)c2[nH]c(C)c(Cl)c2Cl)OC1 | 1 (≈ 2.05 µM) | > 64 | 2 (≈ 4.1 µM) | 2 (≈ 4.1 µM) | > 8.00 | < 0.063 | < 0.063 | 0.5 (≈ 1.03 µM) | < 0.063 | 0.006 | 0.82 | > 1000 | – | – | –
21 | CO[C@@H]1CN(c2ncc(C(=O)O)s2)CC[C@H]1NC(=O)c1[nH]c(C)c(Cl)c1Cl | > 64 | > 64 | 16 (≈ 36.9 µM) | > 64 | 6.96 | 8 (≈ 18.5 µM) | – | 2 (≈ 4.62 µM) | 2 (≈ 4.62 µM) | – | – | – | – | – | –
22 | Cc1[nH]c(C(=O)N[C@@H]2CCN(c3ncc(C(=O)O)s3)CC23OCC(C)(C)CO3)c(Cl)c1Cl | 0.5 (≈ 0.993 µM) | > 64 | 0.25 (≈ 0.497 µM) | 0.5 (≈ 0.993 µM) | > 8.00 | < 0.063 | < 0.063 | 1 (≈ 1.99 µM) | < 0.063 | 0.02 | 1.07 | > 1000 | – | – | –
23 | CO[C@H]1CO[C@]2(CN(c3ncc(C(=O)O)s3)CC[C@H]2NC(=O)c2[nH]c(C)c(Cl)c2Cl)OC1 (relative stereo) | 4 (≈ 7.91 µM) | > 64 | 1 (≈ 1.98 µM) | 4 (≈ 7.91 µM) | > 8.00 | 0.063 (≈ 0.125 µM) | 0.063 (≈ 0.125 µM) | 1 (≈ 1.98 µM) | 0.13 (≈ 0.257 µM) | 0.053 | -0.18 | > 1000 | – | – | –
24 | CO[C@H]1CN(c2ncc(C(=O)O)s2)CC[C@H]1NC(=O)c1[nH]c(C)c(Cl)c1Cl (relative stereo) | – | > 64 | 0.3 (≈ 0.692 µM) | 1 (≈ 2.31 µM) | > 8.00 | – | – | 0.35 (≈ 0.808 µM) | – | – | – | – | 1 (≈ 2.31 µM) | 0.063 (≈ 0.145 µM) | 0.076 (≈ 0.175 µM)
25 | COC[C@H]1CN(c2ncc(C(=O)O)s2)CC[C@H]1NC(=O)c1[nH]c(C)c(Cl)c1Cl (racemic) | > 8 | > 8 | > 8 | – | 7.27 | 4 (≈ 8.94 µM) | – | 1 (≈ 2.24 µM) | 2 (≈ 4.47 µM) | 0.052 | 0.06 | – | – | – | –
26 | C=CCO[C@H]1CN(c2ncc(C(=O)O)s2)CC[C@H]1NC(=O)c1[nH]c(C)c(Cl)c1Cl (racemic) | 0.5 (≈ 1.09 µM) | > 8 | 0.5 (≈ 1.09 µM) | 1 (≈ 2.18 µM) | > 8.00 | < 0.063 | < 0.063 | 0.13 (≈ 0.283 µM) | < 0.063 | – | – | – | – | – | –
